# Test system: Fibroblast
# Assay: Multiplex assay against human fibroblast
# Assay type: toxicity, cell-based
# Procedure, shortened: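 Values for tubulin, mitochondrial-mass and membrane-permeability phenotypes are per cents of cells with healthy nuclei. These cells were identified by CellPathfinder machine-learning gating of live cells that had been stained at seeding with Hoechst33342, BioTracker Green Microtubule Cytoskeleton Dye, MitoTracker Red and Annexin V Alexa Fluor 680 and imaged on a CQ1 microscope at 37°C and 5% CO2 after compound addition. The gating first set Hoechst high-intensity objects apart from normal cells, then split normal cells into healthy, pyknosed or fragmented nuclei, and pyknosed cells into mitotic or apoptotic.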
# [1] = 12 h, 1 µM, compound concentration 1 uM, replicate 1
# [2] = 12 h, 1 µM, compound concentration 1 uM, replicate 2
# [3] = 12 h, 10 µM, compound concentration 10 uM, replicate 1
# [4] = 12 h, 10 µM, compound concentration 10 uM, replicate 2
# [5] = 24 h, 1 µM, compound concentration 1 uM, replicate 1
# [6] = 24 h, 1 µM, compound concentration 1 uM, replicate 2
# [7] = 24 h, 10 µM, compound concentration 10 uM, replicate 1
# [8] = 24 h, 10 µM, compound concentration 10 uM, replicate 2
# [9] = 48 h, 1 µM, compound concentration 1 uM, replicate 1
# [10] = 48 h, 1 µM, compound concentration 1 uM, replicate 2
# [11] = 48 h, 10 µM, compound concentration 10 uM, replicate 1
# [12] = 48 h, 10 µM, compound concentration 10 uM, replicate 2
smiles,measurement,setting,value
COc1ccc2c(c1OCc1ccccc1)C[C@@H](C(=O)O)N(C(=O)C(c1ccccc1)c1ccccc1)C2 [OLODANRIGAN],Population Apoptotic (%),[1],46%
same,Population Fragmented Nuclei (%),[1],17%
same,Population Healthy Nuclei (%),[1],63%
same,Population Hoechst High Intensity Objects (%),[1],7%
same,Population Membrane Permeable-Phenotype (%),[1],1%
same,Population Mitochondria Different-Phenotype (%),[1],2%
same,Population Mitotic Cells (%),[1],53%
same,Population Normal (%),[1],92%
same,Population Pyknosed Nuclei (%),[1],19%
same,Population Tubulin-Different-Phenotype (%),[1],29%
same,Total Cell Count,[1],157
same,Population Apoptotic (%),[2],38%
same,Population Fragmented Nuclei (%),[2],21%
same,Population Healthy Nuclei (%),[2],50%
same,Population Hoechst High Intensity Objects (%),[2],1%
same,Population Membrane Permeable-Phenotype (%),[2],9%
same,Population Mitochondria Different-Phenotype (%),[2],5%
same,Population Mitotic Cells (%),[2],61%
same,Population Normal (%),[2],98%
same,Population Pyknosed Nuclei (%),[2],27%
same,Population Tubulin-Different-Phenotype (%),[2],57%
same,Total Cell Count,[2],154
same,Population Apoptotic (%),[3],31%
same,Population Fragmented Nuclei (%),[3],11%
same,Population Healthy Nuclei (%),[3],65%
same,Population Hoechst High Intensity Objects (%),[3],0%
same,Population Membrane Permeable-Phenotype (%),[3],1%
same,Population Mitochondria Different-Phenotype (%),[3],7%
same,Population Mitotic Cells (%),[3],68%
same,Population Normal (%),[3],99%
same,Population Pyknosed Nuclei (%),[3],23%
same,Population Tubulin-Different-Phenotype (%),[3],28%
same,Total Cell Count,[3],140
same,Population Apoptotic (%),[4],34%
same,Population Fragmented Nuclei (%),[4],18%
same,Population Healthy Nuclei (%),[4],54%
same,Population Hoechst High Intensity Objects (%),[4],5%
same,Population Membrane Permeable-Phenotype (%),[4],6%
same,Population Mitotic Cells (%),[4],65%
same,Population Normal (%),[4],94%
same,Population Pyknosed Nuclei (%),[4],26%
same,Population Tubulin-Different-Phenotype (%),[4],46%
same,Total Cell Count,[4],162
same,Population Apoptotic (%),[5],65%
same,Population Fragmented Nuclei (%),[5],18%
same,Population Healthy Nuclei (%),[5],66%
same,Population Hoechst High Intensity Objects (%),[5],6%
same,Population Membrane Permeable-Phenotype (%),[5],0%
same,Population Mitochondria Different-Phenotype (%),[5],1%
same,Population Mitotic Cells (%),[5],34%
same,Population Normal (%),[5],93%
same,Population Pyknosed Nuclei (%),[5],15%
same,Population Tubulin-Different-Phenotype (%),[5],26%
same,Total Cell Count,[5],159
same,Population Apoptotic (%),[6],38%
same,Population Fragmented Nuclei (%),[6],21%
same,Population Healthy Nuclei (%),[6],53%
same,Population Hoechst High Intensity Objects (%),[6],2%
same,Population Membrane Permeable-Phenotype (%),[6],9%
same,Population Mitochondria Different-Phenotype (%),[6],7%
same,Population Mitotic Cells (%),[6],61%
same,Population Normal (%),[6],97%
same,Population Pyknosed Nuclei (%),[6],25%
same,Population Tubulin-Different-Phenotype (%),[6],46%
same,Total Cell Count,[6],146
same,Population Apoptotic (%),[7],53%
same,Population Fragmented Nuclei (%),[7],10%
same,Population Healthy Nuclei (%),[7],68%
same,Population Hoechst High Intensity Objects (%),[7],2%
same,Population Membrane Permeable-Phenotype (%),[7],1%
same,Population Mitochondria Different-Phenotype (%),[7],3%
same,Population Mitotic Cells (%),[7],46%
same,Population Normal (%),[7],97%
same,Population Pyknosed Nuclei (%),[7],21%
same,Population Tubulin-Different-Phenotype (%),[7],21%
same,Total Cell Count,[7],136
same,Population Apoptotic (%),[8],58%
same,Population Fragmented Nuclei (%),[8],17%
same,Population Healthy Nuclei (%),[8],62%
same,Population Hoechst High Intensity Objects (%),[8],3%
same,Population Membrane Permeable-Phenotype (%),[8],4%
same,Population Mitochondria Different-Phenotype (%),[8],4%
same,Population Mitotic Cells (%),[8],41%
same,Population Normal (%),[8],96%
same,Population Pyknosed Nuclei (%),[8],19%
same,Population Tubulin-Different-Phenotype (%),[8],50%
same,Total Cell Count,[8],153
same,Population Apoptotic (%),[9],42%
same,Population Fragmented Nuclei (%),[9],27%
same,Population Healthy Nuclei (%),[9],58%
same,Population Hoechst High Intensity Objects (%),[9],3%
same,Population Membrane Permeable-Phenotype (%),[9],0%
same,Population Mitochondria Different-Phenotype (%),[9],2%
same,Population Mitotic Cells (%),[9],57%
same,Population Normal (%),[9],96%
same,Population Pyknosed Nuclei (%),[9],14%
same,Population Tubulin-Different-Phenotype (%),[9],20%
same,Total Cell Count,[9],154
same,Population Apoptotic (%),[10],41%
same,Population Fragmented Nuclei (%),[10],31%
same,Population Healthy Nuclei (%),[10],52%
same,Population Hoechst High Intensity Objects (%),[10],1%
same,Population Membrane Permeable-Phenotype (%),[10],1%
same,Population Mitochondria Different-Phenotype (%),[10],4%
same,Population Mitotic Cells (%),[10],58%
same,Population Normal (%),[10],98%
same,Population Pyknosed Nuclei (%),[10],15%
same,Population Tubulin-Different-Phenotype (%),[10],40%
same,Total Cell Count,[10],156
same,Population Apoptotic (%),[11],57%
same,Population Fragmented Nuclei (%),[11],15%
same,Population Healthy Nuclei (%),[11],69%
same,Population Hoechst High Intensity Objects (%),[11],5%
same,Population Membrane Permeable-Phenotype (%),[11],1%
same,Population Mitochondria Different-Phenotype (%),[11],5%
same,Population Mitotic Cells (%),[11],42%
same,Population Normal (%),[11],94%
same,Population Pyknosed Nuclei (%),[11],15%
same,Population Tubulin-Different-Phenotype (%),[11],27%
same,Total Cell Count,[11],146
same,Population Apoptotic (%),[12],61%
same,Population Fragmented Nuclei (%),[12],29%
same,Population Healthy Nuclei (%),[12],58%
same,Population Hoechst High Intensity Objects (%),[12],7%
same,Population Membrane Permeable-Phenotype (%),[12],3%
same,Population Mitotic Cells (%),[12],38%
same,Population Normal (%),[12],92%
same,Population Pyknosed Nuclei (%),[12],12%
same,Population Tubulin-Different-Phenotype (%),[12],45%
same,Total Cell Count,[12],163

# From ChEMBL document CHEMBL5058577, “EUbOPEN Chemogenomics Library 2 (Multiplex)” (2022)
